The values that follow come from article PMC2718129 (Molecular cancer therapeutics, 2009).

What is called GI50 is the concentration that inhibits growth by half. As usually defined, the T/C is the result in the treated group divided by that in the control group, in per cent.

Molecules are shown by their SMILES. “And” between values parts separate entries of the source, which are not always exact repeats. Equal values may be shown once. Read-outs that look alike come from different tables or passages of the source. Where only a bound is given, the exact number is not on record here.

Data set [1] deals with LoVo cells. Kind of data set: Antiproliferative GI50 assay, LoVo. The following applies: Homo sapiens, 96 h, read-out: antiproliferative GI50. Format: cell-based. The essentials:
(§1)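 Cells grown in DMEM with 2 mmol/L glutamine, penicillin/streptomycin and 10% FBS at 37°C in 5% CO2, and mycoplasma-negative by PCR. Continuous 96 h exposure to test compound. Proliferation was read by Alamar Blue or sulforhodamine B, and GI50 was taken as the concentration giving 50% inhibition of proliferation.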

The subject of data set [2] is SNUC2B cells. The experiment in a line: Antiproliferative GI50 assay, SNUC2B. It counts as cell-based. The following applies: Homo sapiens, SNU-C2B, 96 h, read-out: antiproliferative GI50. The essentials: as §1
The subject of data set [3] is HCT116 cells. The experiment in a line: Antiproliferative GI50 assay, HCT116. It counts as cell-based. The note with it: Homo sapiens, HCT-116, 96 h, read-out: antiproliferative GI50. The method, boiled down:
as §1

The subject of data set [4] is U87MG human glioblastoma xenografts. The experiment in a line: U87MG glioblastoma xenograft efficacy study. It counts as in vivo, athymic mice. The note with it: for T/C (final tumor weights) / tumor growth inhibition: U87MG xenografts; for tolerability of doses: i.p. dosing for 14 days.
Data set [5] relates to IGROV-1 human ovarian cancer xenografts. The experiment in a line: IGROV-1 ovarian cancer xenograft efficacy study. Format: in vivo, athymic mice. The following applies: IGROV-1 xenografts.
Data set [6] relates to AKT phosphorylation (Ser473, Thr308) in U87MG tumor xenografts. The experiment in a line: Pharmacodynamic AKT phosphorylation in U87MG xenografts. It counts as in vivo, athymic mice.
Data set [7] relates to poly(ADP-ribose) polymerase cleavage in U87MG xenografts. Kind of data set: PARP cleavage in U87MG xenografts. It counts as in vivo, athymic mice. The following applies: 4 hours after oral dosing with 25 to 150 mg/kg.
For data set [8] the following is noted: mice, 10 mg/kg; cited from earlier work.
For data set [9], the system named is forkhead transcription factor translocation. The note with it: read-out: 50% inhibition of forkhead transcription factor translocation; previously reported; cited from earlier work.
Data set [10] concerns U87MG human glioblastoma xenografts. The following applies: PTEN-null U87MG glioblastoma xenografts; cited from earlier work.
Data set [11] relates to AKT phosphorylation (Ser473, Thr308) in U87MG tumor xenografts. The note with it: for a short time; cited from earlier work.
Data set [12] has as its target p110γ (Homo sapiens, UniProt P48736). The experiment in a line: Phosphatidylinositide 3-kinase scintillation proximity assay, p110γ. Format: biochemical. The note with it: read-out: IC50 against p110γ; 1 μmol/L ATP. For orientation: In a scintillation proximity assay essentially only radioactivity close to the scintillant gives light.
The subject of data set [13] is phosphorylation of GSK3β Ser9 in U87MG cells. Kind of data set: Electrochemiluminescent immunoassay. It counts as cell-based, human. The method, boiled down:
(§2)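 U87MG cells were seeded at 8 × 10^4 cells/mL and treated 48 h later for 2 or 8 h with 5 to 500 nmol/L inhibitor. Cells were lysed and freeze-thawed once at -80°C, and lysate went directly onto Meso Scale multiplex phospho/total plates with overnight sample incubation before secondary antibody. One well from each of three independent plates was read. IC50 is given as mean ±SD.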

Data set [14] relates to panel of human cancer cell lines and human umbilical vein endothelial cells. Kind of data set: Antiproliferative GI50 assay, cell line panel. Format: cell-based. The following applies: 96 hours continuous exposure. The method, boiled down:
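Tumor lines were grown in DMEM with 2 mmol/L glutamine, antibiotics and 10% FBS at 37°C in 5% CO2, and read by Alamar Blue or sulforhodamine B. Pooled HUVEC were used at passages 3 to 8 and read by an alkaline phosphatase assay. Exposure was continuous for 96 h. GI50 is the mean of three independent determinations.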

Data set [15] in a line: Pharmacokinetics of PI-540 and PI-620 in BALB/c mice. It counts as in vivo. The note with it: for volume of distribution: female BALB/c mice, 10 mg/kg i.v.; for plasma clearance / oral bioavailability / terminal half-life in plasma / terminal half-life in tissues / spleen to plasma ratio: mice; for plasma clearance / terminal half-life in plasma / terminal half-life in tissues / spleen to plasma ratio: 10 mg/kg; for oral bioavailability: 10 mg/kg i.v. and p.o.; for terminal half-life in plasma / terminal half-life in tissues: after i.v. administration; for spleen to plasma ratio: following i.v. dosing.

Data set [16] has as its system phosphorylation of GSK3β in U87MG tumor xenografts. The experiment in a line: Pharmacodynamic GSK3β phosphorylation in U87MG xenografts. Format: in vivo, athymic mice. The following applies: 50 mg/kg b.i.d or 100 mg/kg u.i.d i.p. for 4 days.
Data set [17] concerns phosphorylation of AKT (Thr308, Ser473) in U87MG cells. The experiment in a line: Electrochemiluminescent immunoassay. It counts as cell-based, human. The following applies: 2 or 8 h. The method, boiled down:
as §2

Data set [18] has as its system phosphorylation of p70S6K Thr421/Ser424 in U87MG cells. The experiment in a line: Electrochemiluminescent immunoassay. The following applies: at 2 hours and, more potently, at 8 hours. Format: cell-based, human. The essentials:
as §2

Data set [19] concerns phosphorylation of S6 ribosomal protein Ser235/Ser236 in U87MG cells. Kind of data set: Electrochemiluminescent immunoassay. Format: cell-based, human. The note with it: at 2 hours and, more potently, at 8 hours. The essentials: as §2
The mark [20] stands for this setting: 25 mg/kg daily p.o. for 19 days.
Setting [21] is: 25 mg/kg oral daily for 13 days.
The mark [22] stands for this setting: 50 mg/kg b.i.d. i.p. for 14 days, 50 mg/kg.
Setting [23] is: 50 mg/kg b.i.d or 100 mg/kg u.i.d i.p. for 4 days, at 1 hour.
[24] abbreviates: 25 mg/kg b.i.d i.p. for 14 days, 25 mg/kg.
[25] abbreviates: 50 mg/kg u.i.d i.p. for 14 days.

p110γ, sequence (P48736 whole entry, species assumed): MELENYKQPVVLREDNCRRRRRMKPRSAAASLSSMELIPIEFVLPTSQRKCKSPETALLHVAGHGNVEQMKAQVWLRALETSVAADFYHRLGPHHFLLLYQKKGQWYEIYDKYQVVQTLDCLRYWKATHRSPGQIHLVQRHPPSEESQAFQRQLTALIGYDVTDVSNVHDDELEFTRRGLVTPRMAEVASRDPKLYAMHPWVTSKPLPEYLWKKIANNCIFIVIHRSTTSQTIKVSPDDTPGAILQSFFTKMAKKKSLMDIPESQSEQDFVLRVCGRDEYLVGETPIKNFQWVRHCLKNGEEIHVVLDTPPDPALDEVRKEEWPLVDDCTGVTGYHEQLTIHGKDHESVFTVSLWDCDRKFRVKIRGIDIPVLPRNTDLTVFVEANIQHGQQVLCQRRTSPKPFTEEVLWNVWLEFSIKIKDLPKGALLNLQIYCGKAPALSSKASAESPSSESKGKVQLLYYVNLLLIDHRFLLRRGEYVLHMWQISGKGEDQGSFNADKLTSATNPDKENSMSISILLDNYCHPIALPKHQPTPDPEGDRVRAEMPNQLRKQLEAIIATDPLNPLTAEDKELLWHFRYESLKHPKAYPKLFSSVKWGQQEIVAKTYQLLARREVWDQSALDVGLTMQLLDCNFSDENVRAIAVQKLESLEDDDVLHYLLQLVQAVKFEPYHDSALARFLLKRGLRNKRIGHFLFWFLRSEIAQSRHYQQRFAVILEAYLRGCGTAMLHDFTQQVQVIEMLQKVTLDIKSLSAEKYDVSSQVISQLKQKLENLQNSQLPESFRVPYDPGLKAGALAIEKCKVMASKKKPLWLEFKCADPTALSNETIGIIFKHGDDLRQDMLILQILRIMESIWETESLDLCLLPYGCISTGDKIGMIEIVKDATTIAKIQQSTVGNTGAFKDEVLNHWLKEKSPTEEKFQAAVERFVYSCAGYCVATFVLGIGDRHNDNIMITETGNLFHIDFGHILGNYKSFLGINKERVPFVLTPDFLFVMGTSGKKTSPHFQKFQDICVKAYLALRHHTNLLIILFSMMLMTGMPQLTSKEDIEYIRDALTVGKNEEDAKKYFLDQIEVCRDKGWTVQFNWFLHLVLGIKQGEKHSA

Regarding `CS(=O)(=O)N1CCN(Cc2cc3nc(-c4cccc5[nH]ncc45)nc(N4CCOCC4)c3s2)CC1` [GDC-0941, 2-(1H-Indazol-4)-6-(4-methanesulfonyl-piperazin-1-ylmethyl)-4-morpholin-4-yl-thieno[3,2-d]pyrimidine], the values for the GI50 in data set [1], in [2] and in [3] were 180 nM, 1630 nM and 905 nM, respectively. Besides, the “T/C (final tumor weights)” value in [4] (setting [20]) was found to be 23.4%; in [4] (150 mg/kg daily p.o. for 19 days), 2.3%. Further, the tumor growth inhibition in data set [4] (setting [20]) was 76.6%; in data set [4] (150 mg/kg daily p.o. for 19 days, 150 mg/kg), 98% and 97.7%; in data set [5] (setting [21]), 49.5%; in [5] (150 mg/kg oral daily for 13 days, 150 mg/kg), 80% and 80.3%. Besides, the tolerability of therapy result in [4] (athymic mice, 25 to 150 mg/kg daily p.o. for 19 days, all groups gained weight at similar rates to controls) was “well tolerated”. Further, the T/C in data set [5] (setting [21]) was 50.5%; in data set [5] (150 mg/kg oral daily for 13 days) it was 19.7%. Further, the “levels of activated AKT Ser473 in tumor” value in [6] (150 mg/kg daily p.o. for 19 days, 4 hours after the last dose) was “undetectable”. For the same molecule, the “duration of maintained inhibition of AKT Ser473 phosphorylation in tumor” value in data set [6] (oral dosing) is above 8 h. Besides, in data set [7], the “poly(ADP-ribose) polymerase cleavage in tumor samples” value is “clear increase”. The oral bioavailability in [8] is 78%.
For `Oc1cccc(-c2nc(N3CCOCC3)c3oc4ncccc4c3n2)c1` [PI-103], the figures for the concentration for 50% growth inhibition (GI50) in [1] and in data set [2] were 22 nM and 827 nM, respectively. Further, the IC50 in data set [9] is 30 nM. The “growth inhibition in xenografts” value in data set [10] is given as above 50%. Further, in [11], the “inhibition of phosphorylation of AKT Ser473 in tumor” value was at most 50%.
Consider `CN1CCN(Cc2cc3nc(-c4cccc(O)c4)nc(N4CCOCC4)c3s2)CC1` [PI-540], for which, in data set [12], the IC50 is above 300 nM. The “fold less potent in inhibiting phosphorylation of GSK3β Ser9 compared with phosphorylation of AKT” value in [13] was 10 fold. Besides, the “growth inhibition potency in each cell line of the panel” value in data set [14] is “submicromolar”. In data set [15], the volume of distribution is reported as 300 mL, the plasma clearance entry is reported as “high”, the oral bioavailability was below 10% and the “terminal half-life in plasma” value amounted to 0.24 h. Besides, in data set [15], the “terminal half-life in tissues” value was found to be 7.6 h and the “spleen to plasma ratio” value worked out at 31. For the same molecule, in [4] (setting [22]), the “T/C (final tumor weights)” value is 34% and 33.9%; the tumor growth inhibition was 66% and 66.1%. Besides, the tolerability of doses entry in data set [4] (athymic mice) was “very well tolerated”. Further, in data set [6] (setting [23]), the “inhibition of phosphorylation on AKT Ser473 in tumor” value was above 50% and the “inhibition of phosphorylation on AKT Thr308 in tumor” value is recorded as above 50%. The “inhibition of phosphorylation of GSK3β in tumor” value in data set [16] was “no detectable inhibition”.
For `OCCN1CCN(Cc2cc3nc(-c4cccc(O)c4)nc(N4CCOCC4)c3s2)CC1` [PI-620], in data set [12], the IC50 was above 300 nM. Moreover, the “growth inhibition potency in each cell line of the panel” value in [14] is “submicromolar”. In addition, in [15], the volume of distribution stood at 206 mL, the plasma clearance entry is given as “high”, the oral bioavailability is listed as below 10% and the “terminal half-life in plasma” value came to 0.9 h. Moreover, in [15], the “terminal half-life in tissues” value came to 4.3 h and the “spleen to plasma ratio” value amounted to 13.9. In addition, in data set [4] (setting [24]), the “T/C (final tumor weights)” value was 27% and 26.7%; the tumor growth inhibition is 73% and 73.3%. For the same molecule, in data set [4] (setting [25]), the “T/C (final tumor weights)” value was 44.8% and the tumor growth inhibition worked out at 55.2%. Also, the tolerability of doses result in [4] (athymic mice) is reported as “very well tolerated”.
Turning to `CO[C@H]1C[C@@H]2CC[C@@H](C)[C@@](O)(O2)C(=O)C(=O)N2CCCC[C@H]2C(=O)O[C@H]([C@H](C)C[C@@H]2CC[C@@H](O)[C@H](OC)C2)CC(=O)[C@H](C)/C=C(\C)[C@@H](O)[C@@H](OC)C(=O)[C@H](C)C[C@H](C)/C=C/C=C/C=C/1C` [Rapamycin], in data set [17], the “effect on phosphorylation of AKT” value is “did not affect”. In data set [13] (2 or 8 h), the “effect on phosphorylation of GSK3β” value is on record as “did not affect”. For the same molecule, in data set [18], the “effect on phosphorylation of p70S6K” value is given as “inhibited”. The “effect on phosphorylation of S6 ribosomal protein” value in data set [19] was “inhibited”.
